In brackets after ≈: the same amount, converted by molar mass. Activity calls are given as the source filed them. No cut-off for these calls is given here.
What was measured:
Staphylococcus aureus [1] = assay: Bacteriostatic activity against methicillin-resistant Staphylococcus aureus ATCC 33591 after 18 hrs; type: functional, organism-based
In short: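 After the 18 h, 33 °C microdilution MIC plate, a sterile swab dipped into each well showing growth inhibition was inoculated onto an LB plate to tell bactericidal from bacteriostatic action.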

Staphylococcus aureus [2] = assay: Bacteriostatic activity against methicillin-susceptible Staphylococcus aureus ATCC 29213 after 18 hrs; type: functional, organism-based
In short: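 Broth dilution susceptibility test for aerobic bacteria against MSSA ATCC 29213. Compounds in DMSO, serially diluted to 10 concentrations (0.125−64 μg/mL) in 96-well plates, tested in triplicate with vancomycin control and six untreated media controls per plate. Incubated at 33 °C for 18 h. MIC was the lowest concentration without visible growth. Inhibited wells were swabbed onto LB plates to distinguish bacteriostatic from bactericidal.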

Staphylococcus aureus [3] = assay: Antibacterial activity against methicillin-resistant Staphylococcus aureus ATCC 33591 after 18 hrs; type: functional; conditions: ATCC 33591, 18 h
In short: (§1)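 Dilution susceptibility test for aerobic bacteria. Compounds dissolved in DMSO and serially diluted to 10 concentrations (0.125–64 μg/mL) in 96-well plates, run in triplicate. Vancomycin served as control, with six untreated media controls per plate. Incubation at 33 °C for 18 h; MIC read as the lowest concentration inhibiting visible growth.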

Staphylococcus aureus [4] = assay: Antibacterial activity against methicillin-susceptible Staphylococcus aureus ATCC 29213 after 18 hrs; type: functional; conditions: ATCC 29213, 18 h; in short: as §1

| Structure (SMILES) | Activity (Staphylococcus aureus [1]) | Activity (Staphylococcus aureus [2]) | MIC (Staphylococcus aureus [3]) | MIC (Staphylococcus aureus [4]) |
| --- | --- | --- | --- | --- |
| CCCCCCCCCCCCCCCCCCCCCCC[C@@H]1CC(=O)N[C@H]([C@H](C)O)C(=O)N[C@@H](C(C)C)C(=O)N[C@@H](C)C(=O)N2CCC[C@@H]2C(=O)N[C@H]([C@@H](C)CC)C(=O)N[C@@H](C(C)C)C(=O)N[C@@H]([C@@H](C)OC)C(=O)O1 [PEPTIDOLIPIN B] | Active | Active | 64 mg/L (≈ 58.7 µM) |  |
| CCCCCCCCCCCCCCCCCCCCCCCCC[C@@H]1CC(=O)N[C@H]([C@H](C)O)C(=O)N[C@@H](C(C)C)C(=O)N[C@@H](C)C(=O)N2CCC[C@@H]2C(=O)N[C@H]([C@@H](C)CC)C(=O)N[C@@H](C(C)C)C(=O)N[C@@H]([C@@H](C)OC)C(=O)O1 [PEPTIDOLIPIN C] |  |  | > 64 mg/L | > 64 mg/L |
| CCCCCCCCCCCCCCCCCCCCCCCCCCC[C@@H]1CC(=O)N[C@H]([C@H](C)O)C(=O)N[C@@H](C(C)C)C(=O)N[C@@H](C)C(=O)N2CCC[C@@H]2C(=O)N[C@H]([C@@H](C)CC)C(=O)N[C@@H](C(C)C)C(=O)N[C@@H]([C@@H](C)OC)C(=O)O1 [PEPTIDOLIPIN D] |  |  | > 64 mg/L | > 64 mg/L |
| CCCCCCCC/C=C\CCCCCCCCCCCCCCC[C@@H]1CC(=O)N[C@H]([C@H](C)O)C(=O)N[C@@H](C(C)C)C(=O)N[C@@H](C)C(=O)N2CCC[C@@H]2C(=O)N[C@H]([C@@H](C)CC)C(=O)N[C@@H](C(C)C)C(=O)N[C@@H]([C@@H](C)OC)C(=O)O1 [PEPTIDOLIPIN E] | Active | Active |  | 64 mg/L (≈ 57.3 µM) |

Source: ChEMBL document CHEMBL2034958, “Peptidolipins B-F, antibacterial lipopeptides from an ascidian-derived Nocardia sp” (2012)
